Drawing on ChEMBL document CHEMBL1122314, “Acute effects of alkylating agents on canine renal function: specifically designed synthetic maleimides” (J Med Chem, 1983), this text covers Change and T1/2 for 7 molecules.

Activity calls are given as the source filed them. The calls are words filed in the database; no cut-off is given here.

The test system of data set [1] is Canis familiaris. As to the kind of experiment: The changes in canine renal function that were monitored over the 2-h interval following 20 umol/kg renal arterial administration; no change. In kind it is functional, organism-based. The settings on record: Canis lupus familiaris.
Data set [2] deals with Canis familiaris. Put plainly: The changes in canine renal function that were monitored over the 2-h interval following 146 umol/kg intravenous administration. In kind it is functional, Canis lupus familiaris. A digest of the protocol:
(§1)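 Dogs received the maleimide into the jugular vein at 73.0 or 146 µmol/kg over 10 min, dissolved in 0.9% saline with an equivalent amount of NaHCO3. Urine was collected in 10-min periods for 2 h. Read-outs were urine flow, urinary pH, GFR (inulin clearance), and Na, K (flame photometry) and Cl excretion. Each value is the change from the immediately preceding pretreatment period, analysed by Dunnett's test.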

Data set [3] in a line: Half life period with Glutathione (GSH); activity expressed in terms of rx, no rx means no reaction. In kind it is ADME.
A short description of data set [4]: Half life period with L-Lys; activity expressed in terms of rx, no rx means no reaction. In kind it is ADME.
The test system of data set [5] is Canis familiaris. As to the kind of experiment: The changes in canine renal function that were monitored over the 2-h interval following 73 umol/kg intravenous administration. In kind it is functional, Canis lupus familiaris. In outline: as §1
Data set [6] concerns Canis familiaris. Put plainly: The changes in canine renal function that were monitored over the 2-h interval following 20 umol/kg renal arterial administration; NC=no change. The settings on record: Canis lupus familiaris. It is filed as functional, organism-based.

Regarding `CC1=CC(=O)N(c2ccc(C(=O)O)cc2)C1=O`, in the data set with Canis familiaris [1], the Change result is “inactive”.
In the case of `CC1=CC(=O)N(c2ccc(C(=O)O)cc2C)C1=O`, in the data set on Canis familiaris [2], the Change worked out at 5. In addition, the Change result in the data set with Canis familiaris [1] is “inactive”.
For the molecule `CC1=C(C)C(=O)N(c2ccc(C(=O)NCC(=O)O)cc2)C1=O`, the T1/2 entry in data set [3] and in data set [4] was “No RX” in each case. Besides, the Change entry in the data set with Canis familiaris [1] was “inactive”.
On to `CC1=C(C)C(=O)N(c2ccc(C(=O)O)cc2)C1=O`, for which, in the data set on Canis familiaris [1], the Change entry was “inactive”.
On to `O=C(O)c1ccc(N2C(=O)C=CC2=O)cc1`, for which the Change result in the data set with Canis familiaris [1] is “inactive”.
Regarding `O=C(O)CNC(=O)c1ccc(N2C(=O)C=CC2=O)cc1`, the Change in the data set with Canis familiaris [5] is given as approximately -5. Besides, in the data set with Canis familiaris [6], the Change result is “inactive”.
Turning to `CC1=CC(=O)N(c2ccc(C(=O)NCC(=O)O)cc2)C1=O`, the Change result with Canis familiaris [1] is “inactive”.
